Source: publication PMC5791907 (European journal of medicinal chemistry, 2018)

Legend:
HeLa cells [1] = assay: Flow cytometric analysis of cell cycle distribution; format: cell-based, human; conditions: 24 h treatment, evident at 500 nM
Method in brief: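 HeLa cells (5 × 10^5) exposed to a range of test compound concentrations for 24 h, collected, and fixed in ice-cold 70% ethanol. Treated with lysis buffer containing RNase A and 0.1% Triton X-100, stained with PI, then analysed by flow cytometry. Phase distribution taken from DNA histograms. Mean ± SEM of two independent experiments.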

HeLa cells [2] = assay: Apoptosis assay; format: cell-based, human; conditions: 24 h incubation, further increased at 48 h
HeLa cells [3] = assay: Mitochondrial membrane potential; format: cell-based, human; conditions: 100–250 nM, 6-48 h
Method in brief: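 HeLa cells treated with test compound for 6, 12, 24 or 48 h, then stained with the lipophilic cationic probe JC-1. Mitochondrial potential read by flow cytometry. Data are mean ± SEM of three independent experiments.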

HeLa cells [4] = assay: ROS production; format: cell-based, human; conditions: 250 nM, starting after 12–24 h
HeLa cells [5] = assay: Western blot analysis of cell cycle checkpoint and apoptosis proteins; format: cell-based, human
[6] = tested on: L1210, FM3A, CEM and HeLa cell lines; assay: Antiproliferative activity over the panel of four cancer cell lines; format: cell-based
Method in brief: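 Cells were seeded at 300,000–500,000 cells/mL with serial dilutions of test compound and incubated at 37 °C: 2 days for L1210 and FM3A, 3 days for CEM, and 4 days for HeLa. Cell number was counted with a Coulter counter. For each line, IC50 was the concentration that inhibited proliferation by 50%.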

## COC(=O)c1sc(-c2ccccc2)cc1Nc1cc(OC)c(OC)c(OC)c1 [Compound 4a, Methyl 5-phenyl-3-[(3,4,5-trimethoxyphenyl)amino]thiophene-2-carboxylate]
HeLa cells [1]
  Effect on cell cycle progression: induced a G2/M arrest
HeLa cells [2]
  Induction of apoptosis (annexin-V/PI): induced a significant proportion of apoptotic cells

## COC(=O)c1sc(-c2cccs2)cc1Nc1cc(OC)c(OC)c(OC)c1 [Compound 4c, Methyl 4-[(3,4,5-trimethoxyphenyl)amino]-[2,2′-bithiophene]-5-carboxylate]
HeLa cells [3]
  Mitochondrial depolarization (cells with low Δψmt): time-dependent increase in the percentage of cells with low Δψmt
HeLa cells [1]
  Effect on cell cycle progression: induced a G2/M arrest
HeLa cells [4]
  ROS production: induced significant production of ROS
HeLa cells [5]
  PARP cleavage: concentration-and time-dependent cleavage of PARP
HeLa cells [5]; 24 h, concentration-dependent, marked reduction at 48 h
  cyclin B1 expression: increase in cyclin B1 expression
HeLa cells [5]; 24 h, even at 100 nM
  cdc25c expression: marked reduction in the expression of phosphatase cdc25c
HeLa cells [5]; 24 h and 48 h, 250 nM
  phosphorylated Cdk1: decrease in the phosphorylated form of cyclin dependent kinase-1
HeLa cells [5]; starting after 24 h, even at 0.1 μM
  expression of anti-apoptotic proteins Bcl-2 and Mcl-1: decreased
HeLa cells [2]
  Induction of apoptosis (annexin-V/PI): induced a significant proportion of apoptotic cells
[6]; read-out: mean IC50 value (antiproliferative activity), mean over cell lines
  IC50: 140 nM

## COC(=O)c1sc(-c2cc(OC)c(OC)c(OC)c2)cc1Nc1cc(OC)c(OC)c(OC)c1 [Compound 4p, Methyl 5-(3,4,5-trimethoxyphenyl)-3-[(3,4,5-trimethoxyphenyl)amino]thiophene-2-carboxylate]
[6]; four cancer cell lines
  antiproliferative activity (in words): not active

## COC(=O)c1sc(-c2ccc(C)cc2)cc1Nc1cc(OC)c(OC)c(OC)c1 [Compound 4i, Methyl 5-(p-tolyl)-3-[(3,4,5-trimethoxyphenyl)amino]thiophene-2-carboxylate]
HeLa cells [1]
  Effect on cell cycle progression: induced a G2/M arrest
HeLa cells [2]
  Induction of apoptosis (annexin-V/PI): induced a significant proportion of apoptotic cells
